Runt-CBFb FRET – inhibitors of RUNX1 Runt–CBFb binding, primary screen, biochemical, FRET, Cerulean-Runt, Venus-CBFb, uHTS; Runt-related transcription factor 1 (Homo sapiens) + Core-binding factor subunit beta …; Cerulean-Runt/Venus-CBFb FRET ratio 530/480, 1 h; inhibition, % at 20 µM; hit rate 0.46% among 220,000; AID 1496, 2009;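 active = inhibition over about 50% at 20 µM in the single-dose screen, limit read from the data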
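Assay system: Cerulean-tagged RUNX1 Runt domain (FRET donor) fusion protein / Amount: 100 nM each of Venus-CBFb and Cerulean-Runt domain / Medium: Tris buffer pH 7.5 with salts and BSA / Also added: Venus-CBFb 100 nM / Schedule: 1 h complex formation plus 1 h compound treatment, room temperature / Signal: FRET fluorescence / Read-out: loss of energy transfer signal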
Runt-SMMHC FRET – inhibitors of RUNX1 Runt–CBFb-SMMHC binding, primary screen, biochemical, FRET, Cerulean-Runt, Venus-CBFb-SMMHC, uHTS; Cerulean-Runt/Venus-CBFb-SMMHC FRET ratio 530/480, 1 h; inhibition, % at 20 µM; Runt-related transcription factor 1 (Homo sapiens) + Core-binding factor subunit beta …; hit rate 0.74% among 220,000;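 active = mean inhibition across duplicate retests at 20 µM reaching about 50%, limit read from the data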;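 note: inhibitors lower the FRET ratio by blocking Runt binding to CBFb-SMMHC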
CaV13 FRET inh – Disruptors of the CACNA1D IQ motif to Ca2+-dependent inactivation inhibitor domain association, primary screening, Förster resonance energy transfer in intact living …. HEK cells, CFP/YFP FRET ICDI-IQ, plate reader, 10 min; percent FRET-ratio fall versus neutral wells. inhibition, % at 12.3 µM. hit rate 0.098% among 340,000;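 active = mean replicate inhibition of at least 30% and at least 1% of replicates passing that level; inconclusive = only one of the two criteria is met; inactive = neither criterion is met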
RanGTP-Imp inh – inhibitors of RanGTP-importin-beta interaction, primary screen, biochemical, FRET, CFP-Ran, YFP-importin-beta, homogeneous; cell-free CFP-Ran/YFP-importin-beta FRET ratio; inhibition, % (test concentration not listed); hit rate 1.1% among 300,000; AID 2216, 2009;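 active = more than half of the replicate wells show a fall in the fluorescence ratio signal beyond about 16%, limit read from the data, passing the limit was not always enough; inconclusive = exactly half of the replicate wells pass the set limit; inactive = fewer than half of replicates pass the limit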
Hck Nef HTS – inhibitors of Nef-activated human Hck kinase, primary screen, biochemical, Z-Lyte FRET, 384-well, Hck-YEEI | Recombinant Hck-YEEI plus Nef, Z-Lyte FRET kinase assay | inhibition, % at 20 µM | hit rate 0.68% among 220,000 | AID 463187, 2010;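 active = Hck-Nef kinase inhibition above about 50%, limit read from the data; inactive = inhibition below that limit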
Target sequence (P08631 whole entry, looked up): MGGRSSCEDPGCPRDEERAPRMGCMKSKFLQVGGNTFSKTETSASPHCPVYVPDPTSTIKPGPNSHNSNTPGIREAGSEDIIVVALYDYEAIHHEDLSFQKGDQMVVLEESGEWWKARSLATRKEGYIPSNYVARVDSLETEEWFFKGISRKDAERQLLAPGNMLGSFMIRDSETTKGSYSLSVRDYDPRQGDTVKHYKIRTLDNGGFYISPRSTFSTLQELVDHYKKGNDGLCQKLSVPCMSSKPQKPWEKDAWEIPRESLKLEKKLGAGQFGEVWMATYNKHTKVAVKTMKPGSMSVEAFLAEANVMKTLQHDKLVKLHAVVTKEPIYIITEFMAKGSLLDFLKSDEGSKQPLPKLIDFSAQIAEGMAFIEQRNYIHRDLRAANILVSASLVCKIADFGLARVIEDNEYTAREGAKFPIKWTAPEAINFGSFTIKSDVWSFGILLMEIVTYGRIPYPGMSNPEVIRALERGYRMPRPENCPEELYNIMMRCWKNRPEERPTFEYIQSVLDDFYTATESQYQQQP
Runt-CBFb TRFRET – inhibitors of RUNX1 Runt–CBFb binding, biochemical, TR-FRET; inhibition, % at 20 µM; AID 1502, 2009; shares compounds with Runt-CBFb FRET; TR-FRET RUNX1 Runt domain-CBFb binding; hit rate 20% among 480; in the data active = inhibition above about 40%
YIC FRET counter – YIC intramolecular FRET probe signal interference, dose response, counter-screen for RanGTP-importin-beta inhibitor project, biochemical, fluorescence FRET; hit rate 40% among 1,000; Purified YIC probe, intramolecular FRET ratio YFP/CFP; shares compounds with RanGTP-Imp inh; IC50, µM; AID 435026, 2010;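 active = fitted half-maximal inhibitory concentration no more than tenfold above the top dose tested; inconclusive = flat fit with 30 to 70% activity, or poor fit; inactive = half-maximal concentration beyond tenfold above the top dose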
Hck-Nef confirm – retest of Hck:Nef kinase inhibitor hits, confirmation, biochemical, Z-Lyte FRET, 384-well, p-Tyr peptide counterscreen; shares compounds with Hck Nef HTS; AID 463188, 2010; calls only at 10 µM; hit rate 28% among 1,300; Recombinant Hck-YEEI:Nef, Z-Lyte FRET kinase assay;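 active = average inhibition of at least 50%, with Z-scores no higher than 3 in both the phospho-tyrosine peptide and fluorescence counterscreens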
Numbers stand for hits; i = inactive; ? = inconclusive; nt = not tested or not shown; + = active, no number. Compounds with a hit are over-represented: about 1.5% of the library has one in this group of screens.

SMILES	Runt-CBFb FRET	Runt-SMMHC FRET	CaV13 FRET inh	RanGTP-Imp inh	Hck Nef HTS	Runt-CBFb TRFRET	others
Cc1nc2[nH]c(=O)c3c(n2n1)NC1=C(C(=O)CC(C)(C)C1)C3c1ccc(F)cc1 (centres undefined)	80	100	i	35	i	i	YIC FRET counter=4.1
O=C1COc2ccc(C(=O)/C=C/c3ccccc3)cc2N1	i	i	i	i	i	nt
O=C1NC(=S)SC1=Cc1ccccc1Br	nt	nt	i	nt	nt	nt
COc1cc(OC)cc(C(=O)Nc2sc3c(c2C(N)=O)CCC3)c1	nt	nt	i	18.5	nt	nt	YIC FRET counter=i
CCc1nc(N)c(C#N)c(-c2ccc(F)cc2)c1C	i	i	nt	22.8	i	nt	YIC FRET counter=i
NC(=O)c1c(NC(=O)c2ccccc2Cl)sc2c1CCC2	nt	nt	i	i	nt	nt
O=c1c2ccccc2sn1-c1nccs1	50	80	i	i	i	i
O=C(CCCCCNC(=O)N1CCn2c1nc1ccccc12)N[C@@H](Cc1ccccc1)C(=O)O	nt	nt	nt	i	nt	nt
O=C(O)CN1C(=O)/C(=C/c2ccc(SCc3ccccc3)o2)SC1=S	70	i	i	nt	73	i	Hck-Nef confirm=i
CSc1ncccc1C(=O)Nc1ccc2c(c1)OCCO2	nt	nt	i	nt	nt	nt
COC(=O)C1C2CC3c4[nH]c5cc(OC)ccc5c4CCN3CC2CC(OC(=O)CC(C)=O)C1OC (centres undefined)	nt	nt	i	nt	nt	nt
CCOC(=O)c1sc(Nc2nc3c(OC)cccc3s2)nc1C	84	82	i	i	67	i	Hck-Nef confirm=i
Cc1ccc(-n2cc(CN3CCN(C(=O)c4ncn[nH]4)CC3)c(-c3ccc(F)cc3)n2)cc1	i	i	i	i	i	nt
Cc1ccc(-c2c(C#N)c(N)nc3c2CCCC3)s1	i	i	i	21.6	i	nt	YIC FRET counter=27.1
Cc1c(Cc2ccccc2)sc(/N=C/c2ccc3ccccc3c2)c1C(N)=O	i	i	nt	nt	i	nt
CCc1nnc(NS(=O)(=O)c2ccc(NC(=O)Nc3ccc(OC)cc3)cc2)s1	nt	nt	i	i	nt	nt
Oc1ccc(/C=N/N=C(c2ccccc2)c2ccccc2)c(O)c1O	57	i	i	nt	i	63
COCC1CCCCN1C(=O)c1cccc(OC2CCN(S(C)(=O)=O)CC2)c1 (centres undefined)	nt	nt	i	i	nt	nt
O=C1NC(=S)S/C1=C1\Sc2ccccc2N1CCCS(=O)(=O)O	88	123	nt	27	i	i	YIC FRET counter=15
Cc1c(Cc2ccccc2)sc(/N=C/c2c(O)ccc3ccccc23)c1C(N)=O	105	63	nt	120	i	i
O=C1CC(/C=C/c2ccco2)=Nc2ccccc2N1	i	i	nt	24.1	i	nt	YIC FRET counter=i
O=C(O)c1cc(N2N=C(C(F)(F)F)/C(=C/C=C/c3ccco3)C2=O)ccc1Cl	53	i	i	nt	97	92	Hck-Nef confirm=+
COCCn1c(C)cc(C(=O)CN2C(=O)NC3(CCCCCC3)C2=O)c1C	nt	nt	i	nt	nt	nt
CCN1CCN(Cc2c(O)c(Cl)cc3c(C)cc(=O)oc23)CC1	93.9	167.9	i	27.0	149.2	i	YIC FRET counter=38.8
NN1C(=O)/C(=C2/Sc3ccccc3N2CCCS(=O)(=O)O)SC1=S	nt	nt	i	i	nt	nt
SMILES	Runt-CBFb FRET	Runt-SMMHC FRET	CaV13 FRET inh	RanGTP-Imp inh	Hck Nef HTS	Runt-CBFb TRFRET	others
Cc1ccc(C(=O)n2nnc3ccccc32)cc1[N+](=O)[O-]	89	i	i	i	i	i
CCCC(=O)NNc1c2ccccc2nc2ccccc12	i	i	i	21	i	nt	YIC FRET counter=i
CN(C)S(=O)(=O)c1cccc(NC(=O)C2CCCN(C(=O)c3ccc(Cl)cc3)C2)c1 (centres undefined)	nt	nt	i	nt	nt	nt
CC(=O)COc1ccc2c3c(c(=O)oc2c1C)CCCCC3	i	i	i	?	i	nt
CC(C)OCCCn1c(=N)c(C(N)=S)cc2c(=O)n3ccccc3nc21	65	65	45	i	i	i
Cc1c(O)ccc2c3c(c(=O)oc12)CCC(C)C3 (centres undefined)	66	118	i	37	i	i	YIC FRET counter=14
COc1ccccc1N1CCN(Cc2ccsc2)CC1	54	i	i	i	i	i
O=C(COc1ccc(Br)cc1)Nc1ccccc1C(=O)NC1CC1	nt	nt	i	i	nt	nt
C=CCn1c(-c2cccs2)nc2nc3ccccc3nc21	55	126	i	i	72	i	Hck-Nef confirm=i
Cc1cc(C)c(NC(=S)NCC2CCN(C(C)c3ccccc3)C2)c(C)c1 (centres undefined)	54	i	i	i	i	i
COC(=O)c1ccc(C(=O)OC)c(N)c1	68	110	nt	nt	86	43
Cc1ccc(N2CCN(S(=O)(=O)N3CCOCC3)CC2)cc1C	i	i	i	i	i	nt
CCN(CC)Cc1c(O)c(Cl)cc2c(C)c(C)c(=O)oc12	83	91	nt	20	77	i	YIC FRET counter=30
O=C(NCC(=O)c1ccccc1)OCc1ccc([N+](=O)[O-])cc1	nt	nt	i	i	nt	nt
CC(C)C(NC(=O)c1cccs1)C(=O)NC1CCCCC1 (centres undefined)	nt	nt	i	i	nt	nt
CCCC1C(C#N)=C(N)Oc2cc(C)n(C)c(=O)c21 (centres undefined)	95	97	i	18	i	63	YIC FRET counter=i
COc1c(O)c(O)c2oc(-c3ccccc3)cc(=O)c2c1OC	58	53	nt	i	66	65	Hck-Nef confirm=+
COc1cc2c(cc1OC)CN(Cc1cccs1)CC2	i	i	nt	18	i	nt	YIC FRET counter=i
COc1ccc(/C=N/NC(=O)c2cc(O)c(O)c(O)c2)cc1Cn1cc([N+](=O)[O-])cn1	54	i	i	i	50	i	Hck-Nef confirm=i
O=C(O)c1ccc(N/N=C/c2ccc(-c3cccc(Cl)c3)o2)cc1	58	80	i	68	53	i	Hck-Nef confirm=i
Cc1cccc(CC(=O)Nc2ccc(C(=O)N3CCOCC3)cc2)c1	nt	nt	i	i	nt	nt

High-throughput results (PubChem)
